# Most compounds without a hit are left out; they make up all but 0.74% or so of the library.
# RGS16-Gao: regulators of human RGS16-Galphao interaction; O15492+P09471; bead-based flow cytometry RGS16-Galphao binding, fluorescence; actives lie on both sides; binding response (% of control), % at 10 µM; actives 0.38% (n = 220,000); AID 1441;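 further: Galphao activated by GDP with aluminum fluoride before binding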
# RGS4-Gao reg: modulates binding of RGS4 to human Galphao; AID 1415; actives 0.33% (n = 220,000); binding response (% of control), % at 10 µM; Multiplexed bead flow cytometry; actives lie on both sides; in the data active means binding response below about 49% or above about 150%; inactive means in between;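 further: fluorescent Galphao activated with aluminum fluoride binding bead-coupled RGS4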
# Target sequence (P09471 whole entry, looked up): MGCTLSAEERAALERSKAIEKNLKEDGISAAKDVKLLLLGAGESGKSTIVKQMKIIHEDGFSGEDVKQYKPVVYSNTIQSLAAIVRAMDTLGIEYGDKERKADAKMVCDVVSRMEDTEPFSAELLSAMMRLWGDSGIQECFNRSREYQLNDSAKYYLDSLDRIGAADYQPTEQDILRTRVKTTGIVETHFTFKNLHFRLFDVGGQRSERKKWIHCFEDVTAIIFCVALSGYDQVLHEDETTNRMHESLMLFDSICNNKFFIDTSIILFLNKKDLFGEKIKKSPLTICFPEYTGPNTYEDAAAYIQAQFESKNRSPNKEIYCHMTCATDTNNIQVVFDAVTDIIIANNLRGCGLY
# RGS8-Gao: regulators of human RGS8-Galphao interaction; P09471; multiplexed bead flow cytometry, RGS8-Galphao binding; actives lie on both sides; response (percent of control binding), % at 10 µM; actives 0.34% (n = 220,000); in the data active means response below about 60% or above about 140%; inactive means in between;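 further: Galphao activated as the GDP aluminium fluoride complex binding bead-coupled RGS8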
# Calb biofilm kill: mixture kills Candida albicans biofilm cells. C. albicans biofilm persisters + clotrimazole, fluorescence viability; primary screen in compound mixtures of four per well. inhibition, % at 7.6 µM. actives 0.02% (n = 120,000);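 active means inhibition above 30.3% in the primary screen of four-compound pools, then above 30% when the compound was retested; inconclusive means passed the primary limit but could not be retested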;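 further: compounds exposed to preformed 24 h biofilms for 48 h; 0% = untreated biofilm control and 100% = clotrimazole plus chlorhexidine kill blank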
#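 System: C. albicans CAF4-2 wild-type biofilms; Medium: RPMI/MOPS medium, pH 7.0; Reagent: Clotrimazole, 50 µg/mL; Times: biofilm formation 24 h, compound exposure 48 h, 37 °C; Detection: 2-h Alamar Blue fluorescence, 535/590 nm excitation/emission; Evaluation: percent inhibition of biofilm viability.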
# RGS7-Gao reg: modulates binding of RGS7 to human Galphao; P09471; Multiplexed bead flow cytometry; actives lie on both sides; binding response (% of control), % at 10 µM; actives 0.35% (n = 220,000); AID 1439; in the data active means binding response below about 49% or above about 150%; inconclusive means no clear call, values can overlap the other calls; inactive means in between;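 further: fluorescent Galphao held in activated GDP-AlF4 state binding bead-coupled RGS7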
# RGS4-Gao HTS: RGS4-Galphao interaction regulator (human); shares compounds with RGS16-Gao; multiplexed bead flow cytometry, RGS–Galpha-o binding; RGS4–Galpha-o binding response, % at 10 µM; actives 99% (n = 1,600); AID 1504;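 further: fluorescently labeled Galpha-o bound to GDP with aluminium fluoride binding biotinylated RGS beads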
# Target sequence (P09471 whole entry, looked up): as above
# Target sequence (P49798 whole entry, looked up): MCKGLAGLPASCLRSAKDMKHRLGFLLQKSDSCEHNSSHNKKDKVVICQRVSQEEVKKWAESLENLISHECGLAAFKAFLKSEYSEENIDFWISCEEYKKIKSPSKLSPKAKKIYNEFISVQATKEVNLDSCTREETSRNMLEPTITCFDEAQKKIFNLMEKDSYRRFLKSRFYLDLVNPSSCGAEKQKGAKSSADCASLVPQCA
# Biotin-avidin: counter-screen: compounds disrupting biotin binding to avidin beads | shares compounds with RGS16-Gao | streptavidin beads, fluorescein-biotin binding, flow cytometry | inhibition, % at 10 µM | 1,700 tested, under 10 active | AID 1783;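 active means inhibition above 50%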;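 further: median green fluorescence of gated singlet beads compared with DMSO control wells; 0% = DMSO wells and 100% = complete loss of bead fluorescence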
# RGS8-Gao single: confirmation of regulators of human RGS8-Galphao interaction. actives 3% (n = 1,700). shares compounds with RGS16-Gao. bead-based flow cytometry RGS8-Galphao binding, fluorescence; actives lie on both sides. binding response (% of control), % at 10 µM; in the data active means binding response below about 72% or above about 130%; inactive means in between;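 further: Galphao activated as GDP AlF4 complex before binding bead RGS8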
# RGS7-Gao single: RGS7-Galphao interaction regulation, single point confirmation; actives 7.8% (n = 1,700); AID 1837; bead-based flow cytometry RGS7-Galphao binding; actives lie on both sides; response (percent of control binding), % at 10 µM; shares compounds with RGS16-Gao; in the data active means response below about 75% or above about 130%; inactive means in between;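 further: fluorescent Galphao activated with GDP and aluminum fluoride binding bead-coupled RGS7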
# RGS16-Gao single: RGS16-Galphao interaction regulation, single point confirmation; response (% of control binding), % at 10 µM; shares compounds with RGS16-Gao; actives 4% (n = 1,700); bead-based flow cytometry, RGS16-Galphao binding; actives lie on both sides; in the data active means response below about 74% or above about 130%; inactive means in between;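 further: Galphao activated as the GDP aluminium fluoride complex binding bead-coupled RGS16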
# RGS4-Gao single: confirmation of regulators of human RGS4-Galphao interaction; shares compounds with RGS16-Gao; RGS4-Galphao binding, multiplexed bead flow cytometry; actives lie on both sides; binding response (% of control), % at 10 µM; actives 4% (n = 1,700); AID 1840; in the data active means binding response below about 74% or above about 130%; inactive means in between
# RGS19-Gao single: confirmation of regulators of human RGS19-Galphao interaction | shares compounds with RGS16-Gao | bead-based flow cytometry RGS19-Galphao binding; actives lie on both sides | response (percent of control binding), % at 10 µM | actives 5% (n = 1,700); in the data active means response below about 50% or above about 160%; inactive means in between;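 further: 100% = no compound control and 0% = blank background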
# Starred values were filed as active, the others as inactive; u = inconclusive; x = no result given; [ ] = remark or other dose. Unless noted, how the calls were made is not given here.
SMILES,RGS16-Gao,RGS4-Gao reg,RGS8-Gao,Calb biofilm kill,RGS7-Gao reg,RGS4-Gao HTS,Biotin-avidin,RGS8-Gao single,RGS7-Gao single,RGS16-Gao single,RGS4-Gao single,RGS19-Gao single
O=C1NC(c2ccccc2)=C(c2ccccc2)C1=O,252,116,140*[activator],4,109,116*,2,105,111,110,110,96
O=C(C1CCC(N2C(=O)C3CC=CCC3C2=O)CC1)N1CCCCC1 (stereo unspecified),397,129,170*[activator],x,118,129*,0,110,108,119,110,114
COc1ccc2c(c1)c(C(=O)N/N=C/c1ccc(O)c(O)c1)c(C)n2C,92,94,93,5,92,x,x,x,x,x,x,x
C=CCn1c(C(CCC(C)C)CC(C)(C)O)n[nH]c1=S (stereo unspecified),94,102,103,x,111,x,x,x,x,x,x,x
CC1CCN(c2nnc(N3CCC(C)CC3)c3ccccc23)CC1,11*,20*,18*,18,12*,x,0,99,90,96,92,87
COc1ccccc1NC(=O)CCC(=O)N/N=C(/C)c1ccc(C)cc1,16*,90,80,18,93,90*,2,104,100,104,102,100
CCN(CC)S(=O)(=O)c1ccc(NC(=O)C(OC)c2ccccc2)cc1 (stereo unspecified),x,x,x,x,x,x,-1,100,93,99,99,97
COc1ccc(S(=O)(=O)Nc2nc3ccccc3s2)cc1,102,100,98,x,99,x,x,x,x,x,x,x
Cc1ccc(-c2c[n+](CC(=O)OCc3ccccc3)c3n2CCC3)cc1,7.7*,12*,13*,5,9.5*,x,-2,103,96,103,99,94
CC(=O)C12C3C4C(C5C1C3C5(Br)C41OCCO1)C21OCCO1 (stereo unspecified),22*,93,86,13,90,93*,-2,112,117,112,113,99
COc1cc(-c2nnc(COC(=O)c3c4c(nc5ccccc35)CCCC4)o2)cc(OC)c1OC,103,100,99,x,102,x,x,x,x,x,x,x
COc1cccc(C2C(C(=O)c3cc4cccc(OC)c4o3)=C(O)C(=O)N2c2cc(C)on2)c1OC (stereo unspecified),1.2*,-0.4*,34*,x,11*,x,0,102,106,104,106,100
CC(=O)C1C(c2ccc(F)cc2)c2c(noc2C)CC1(C)O (stereo unspecified),97,96,101,18,u,x,x,x,x,x,x,x
COc1ccc(-c2ccc(SCC(=O)N3CCCC3)nn2)cc1OC,104,97,99,x,94,x,x,x,x,x,x,x
CC(C)(C)C(=O)C(Oc1cccc2nonc12)n1cncn1 (stereo unspecified),102,100,101,x,105,x,x,x,x,x,x,x
COc1ccc(NC(=O)CC(=O)Nc2ccc(OC)cc2OC)c(OC)c1,110,114,99,x,174*[activator],114*,-1,100,101,99,100,103
O=c1c(-c2ccccc2)c1-c1ccccc1,99,100,98,x,103,x,x,x,x,x,x,x
Cn1cccc1-c1nc2ccccc2[nH]1,97,97,99,10,u,x,x,x,x,x,x,x
CCCCCCN(C(=O)CCCCCN1C(=O)NC(c2ccc(-c3ccccc3)cc2)C(C(=O)OCc2ccccc2)=C1C)C(C(=O)NCCCC)c1ccc(O)c(C(=O)OC)c1 (stereo unspecified),105,103,103,5,u,x,x,x,x,x,x,x
Cc1cc(=O)oc2cc(Oc3ccc([N+](=O)[O-])cc3[N+](=O)[O-])ccc12,25*,93,75,14,91,93*,1,104,103,109,103,123
Cc1ccc(-c2nn[nH]n2)cc1Cl,104,112,102,24,u,x,x,x,x,x,x,x
O=c1cc(CSCc2ccc(Cl)cc2)[nH]c(=O)[nH]1,102,101,99,12,u,x,x,x,x,x,x,x
CCC(=O)NC1=C(NC(C)c2ccccc2)C(=O)c2ccccc2C1=O (stereo unspecified),104,109,107,x,107,x,x,x,x,x,x,x
CCOC(=O)c1c(-c2ccccc2)oc2ccc(O)c(CN(C)C)c12,100,96,100,x,98,x,x,x,x,x,x,x
CC1=NOC(=O)/C1=C\c1ccc(-c2ccccc2Br)o1,92,94,91,16,88,x,x,x,x,x,x,x
SMILES,RGS16-Gao,RGS4-Gao reg,RGS8-Gao,Calb biofilm kill,RGS7-Gao reg,RGS4-Gao HTS,Biotin-avidin,RGS8-Gao single,RGS7-Gao single,RGS16-Gao single,RGS4-Gao single,RGS19-Gao single
COc1ccc(Oc2ccccc2/C=C/C(=O)O)cc1,101,98,100,x,98,x,x,x,x,x,x,x
COc1ccc2[nH]c(=O)c(CN(C(=O)c3cccnc3)c3ccccc3C)cc2c1,280*[activator],307*[activator],142*[activator],28,u,x,1,96,56*,73*,72*,39*
Cc1cc(/C=N/Nc2nc(N3CCOCC3)nc(N3CCOCC3)n2)c(C)n1-c1ccccc1,28,27*,7.9*,12,51,x,0,100,101,101,101,113
O=c1c2ccccc2nc(/C=C/c2ccc3c(c2)OCO3)n1CCCO,136,109,105,-6,168*[activator],109*,1,103,102,105,102,105
O=C(CSc1nncn1-c1ccccc1)NC1CCCc2ccccc21 (stereo unspecified),23*,92,69,-3,94,92*,-2,101,95,100,99,79
COCCN(C(=S)Nc1ccc(C)cc1C)C(C)c1ccco1 (stereo unspecified),397,160*[activator],164*[activator],19,142,x,1,99,98,97,98,106
Cc1ccc(-n2nnnc2C(=Cc2ccc(N(C)C)cc2)c2nnnn2-c2ccc(C)cc2)cc1,11*,23*,14*,x,18*,x,1,113,100,118,102,91
COc1ccc(NC(=O)Nc2cc(C)ccc2OC(F)F)c(OC)c1,x,x,x,x,x,x,0,81,72*,80,78,71
N/C(=N\OC(=O)c1ccc(Cl)cc1)c1ccc(Cl)cc1,105,103,103,11,103,x,x,x,x,x,x,x
